Hits are enriched below; roughly 5.2% of the tested compounds scored in any of these assays.
Ecoli WT expand = growth inhibitors of wild-type E. coli, primary screen, strain BW25113, expanded library, OD600. OD600 absorbance. growth inhibition, % at 100 µM. hit rate 0.15% among 98,000. AID 710, 2007;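 active = growth inhibition above about 50% at one test dose, limit read from the data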;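 also: growth measured after 20 h incubation at 37 °C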
tolC growth inh = growth inhibitors of E. coli tolC mutant, primary screen, strain BW25113 ΔtolC::kan, 384-well | OD615 | growth inhibition, % at 10 µM (by protocol) | hit rate 2.2% among 65,000 | AID 573, 2007;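 active = growth inhibition at or above a cutoff equal to the mean over every tested compound plus 3 SD, cut at about 60% in these data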;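 also: growth measured after 20 h incubation at 37 °C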
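Test system: tolC-deleted E. coli BW25113; medium: LB with kanamycin 50 µg/mL; compound: single-point testing at 10 µM; incubation: 20 h compound exposure of bacteria at 37 °C; signal: OD at 615 nm; evaluation: growth inhibition in percent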
WNV protease inh = inhibitors of WNV NS2B-NS3 protease, primary screen, biochemical, fluorogenic substrate. Genome polyprotein (West Nile virus), P06935. fluorogenic substrate Ex360/Em465; active compounds read low. z-score (test concentration not listed). hit rate 0.18% among 65,000. AID 577, 2007; in the data active = z-score below about -3
AP complement = alternative complement pathway inhibitors, primary screen, biochemical, ELISA, human serum, orthogonally pooled compounds; LPS-coated ELISA, C3 deposition; tested in compound mixtures; inhibition, % at 5 µM; hit rate 0.08% among 62,000; AID 1235, 2008;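 active = inhibition above 30% in each of the two pooled mixtures holding the compound, so the lower value exceeds 30%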;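 also: 0% = serum in Mg-EGTA without compound and 100% = EDTA serum blank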
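Test system: human serum complement alternative pathway, C3 deposition onto LPS / Medium: Mg2+-EGTA GVB++ buffer containing human serum at 1:15 dilution / Probe or stimulus: Plate-bound LPS / Times: 1 h at 37 °C / Signal: ELISA with HRP anti-human C3 antibody, TMB substrate, absorbance 450 nm / Measure: percent inhibition / Repeats: two pool placements per compound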
M1 agonist = M1 muscarinic receptor agonists, primary screen, CHO-M1 cells, Fluo-4 calcium, agonist mode. Muscarinic acetylcholine receptor M1. Fluo-4 calcium fluorescence; active compounds read high. B-score at 10 µM. hit rate 3% among 64,000;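 active = fluorescence rise, raw or as B-score row- and column-corrected plate score, outside the 99.7% band of its plate's samples, either direction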
M1 antag = antagonists of rat M1 muscarinic receptor; hit rate 3.4% among 64,000; Muscarinic acetylcholine receptor M1 (Rattus norvegicus), P08482; CHO-M1 cells, Fluo-4 calcium, ACh EC80 antagonist mode; active compounds read low; B-score at 10 µM;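 active = calcium fluorescence response, raw or row-and-column corrected B-score, differing from the plate sample mean either way at a set confidence level, mostly lower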
Target sequence (P08482 whole entry, looked up): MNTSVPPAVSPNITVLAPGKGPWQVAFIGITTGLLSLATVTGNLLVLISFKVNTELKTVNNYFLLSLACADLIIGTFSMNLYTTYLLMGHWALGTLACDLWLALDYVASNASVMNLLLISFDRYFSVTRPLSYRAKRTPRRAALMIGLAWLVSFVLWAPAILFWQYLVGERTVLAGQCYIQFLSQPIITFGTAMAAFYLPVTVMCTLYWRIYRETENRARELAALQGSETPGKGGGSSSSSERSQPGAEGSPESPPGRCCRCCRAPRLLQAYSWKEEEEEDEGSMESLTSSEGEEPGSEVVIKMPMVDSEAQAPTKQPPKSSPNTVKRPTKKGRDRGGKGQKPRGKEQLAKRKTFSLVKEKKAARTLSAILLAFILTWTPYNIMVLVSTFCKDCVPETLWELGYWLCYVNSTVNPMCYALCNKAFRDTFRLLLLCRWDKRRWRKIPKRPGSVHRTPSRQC
Starred values were filed as active, the others as inactive; nt = no result given.

SMILES | Ecoli WT expand | tolC growth inh | WNV protease inh | AP complement | M1 agonist | M1 antag
CCc1ccc(OCC(=O)N2CCN=C2c2ccccc2)cc1 | -9 | nt | nt | nt | nt | nt
Cc1cccc(OCc2nc(C#N)c(NCc3ccc4c(c3)OCO4)o2)c1 | -19 | 79* | -1.4 | 11 | -0.8 | 0.047
Cc1cccc(N2CCN(C(=O)C3CCCN(S(=O)(=O)c4cccc5cccnc45)C3)CC2)c1C (stereo not given) | nt | 15 | -0.54 | -6 | 4.6* | -0.71
COc1ccc(-n2nnc3c(SCC(=O)N4CCN(c5ccccc5)CC4)ncnc32)cc1 | nt | -4 | 0.02 | 6 | -0.8 | -0.12
CSc1nnc(-c2cc3ccccc3cc2O)n1C | 6 | 1 | -0.66 | 9 | -1.3 | -0.55
COc1ccc(-c2cc(-c3cc(F)ccc3O)[nH]n2)cc1OC | 3 | 81* | -1.2 | -3 | -1.1 | -0.019
N#C/C(=C\C1CC=CCC1)c1nc2ccccc2[nH]1 (stereo not given) | -7 | 64* | 0.48 | 3 | -1.1 | 0.97
CCOC(=O)CC(=O)CSc1nc(C)cc(C)c1C#N | 3 | nt | nt | nt | nt | nt
COc1ccc2[nH]c(=O)c(CN(C3CCCCC3)C(c3nnnn3Cc3ccco3)C(C)C)cc2c1 (stereo not given) | -1 | 19 | -1.1 | 12 | -0.26 | -0.26
CCOc1ccc(C(=O)C2CCN(CC(=O)Nc3ccccc3N3CCOCC3)CC2)cc1 | -9 | 76* | -0.1 | 8 | 0.11 | 0.093
O=C(CSc1ncnc2c1oc1ccccc12)N1CCCc2ccccc21 | -30 | 63* | -1.2 | 26 | 1.8 | -2.3
CCOC(=O)c1cn(-c2nc(-c3ccc(Cl)cc3)cs2)c2c(F)c(N3CC(C)OC(C)C3)c(F)cc2c1=O (stereo not given) | -5 | nt | nt | nt | nt | nt
COc1ccccc1-c1nnc(SC/C(O)=C(\C#N)c2nc3ccccc3[nH]2)n1C1CCCCC1 | nt | 71* | 2.6 | -6 | 0.1 | -0.32
COc1cccc(-c2cc(C(F)(F)F)nc(N3CCOCC3)n2)c1 | -2 | 68* | -0.85 | -6 | 0 | -0.97
CCOC(=O)C(CC)(CC)/C(C)=N/NC(=O)CC#N | -5 | nt | nt | nt | nt | nt
CCOC(=O)c1cnc(-n2nc(C)cc2C)nc1NC(C)c1ccccc1 (stereo not given) | -6 | 100* | -0.3 | 13 | -0.85 | -1.2
CN1CCN(c2oc(-c3ccco3)nc2S(=O)(=O)c2ccccc2)CC1 | -6 | -4 | -0.06 | 7 | 0.25 | 0.16
COc1cccc(C2CC(c3cccs3)=NN2C(=O)CSC2=NN3CCCC(=O)N=C3S2)c1OC (stereo not given) | -9 | nt | nt | nt | nt | nt
CCOC(=O)c1c(NC(=O)OC)sc2c1CCC2 | 6 | 1 | 0.01 | 15 | -0.067 | 0.021
CCOC(=O)/C(C#N)=C1/C=C(C)NC(c2ccccc2O)=N1 | 2 | 58 | 1.4 | -15 | 16* | -7.1*
O=C(COc1cccc2ccccc12)N1CCN(c2ccccn2)CC1 | 1 | 35 | -0.25 | 4 | -0.9 | 0.017
COc1cc(C(=O)Nc2cccc(-c3nc4ncccc4o3)c2C)cc(OC)c1OC | -8 | 8 | -0.0011 | 31* | -0.26 | 0.037
CCOC(=O)c1c(NC(=O)C(C)N2CCN(C(=O)c3ccco3)CC2)sc2c1CCCC2 (stereo not given) | 6 | nt | nt | nt | nt | nt
O=c1[nH]c(=O)n(C2CCCCCC2)c(O)c1C=NCc1ccc(F)cc1 | -10 | 99* | -0.74 | 18 | 0.84 | 0.23
O=C(Cn1c(CN2CCCCC2)nc2ccccc2c1=O)NC1CCCCC1 | -4 | -1 | -1 | 7 | 0.04 | 0.58
SMILES | Ecoli WT expand | tolC growth inh | WNV protease inh | AP complement | M1 agonist | M1 antag
COc1ccc(NC(=O)c2cccs2)cc1OC | 9 | 0 | -0.84 | 22 | -0.66 | -0.39
Cc1c(C(=O)NCc2ccccc2)oc2ccc(S(=O)(=O)N3CCC4(CC3)OCCO4)cc12 | -17 | 17 | nt | -12 | 2 | -1.1
O=C(c1ccco1)N1CCN(C(=O)c2cc(-c3ccccn3)nc3ccc(Cl)cc23)CC1 | 2 | 10 | -0.11 | 5 | 5.3* | -0.85
CC1(C)CC(=O)C=C(NCCN2CCN(C(=O)Nc3ccc(Cl)c(Cl)c3)CC2)C1 | 14 | 61* | 1.9 | 4 | -0.2 | -0.083
Oc1ccc(Br)cc1-c1nc2cnccn2c1NC1CCCC1 | -7 | 97* | 1.3 | 2 | -0.21 | 0.35
COC(=O)c1cc(C#N)c(NCc2ccccc2)nc1C | -11 | nt | nt | nt | nt | nt
CCn1cc(C(=O)O)c(=O)c2cc(F)c(N3CCN(C(=O)Nc4ccccc4)CC3)cc21 | 94* | 100* | 2 | 10 | -0.31 | 0.35
O=C(NCCCc1ccccc1)c1ccccc1O | 26 | 67* | 0.08 | 4 | -2 | -0.31
CCCCC(=O)Nc1ccc(C(=O)N2CCN(c3ccccc3OC)CC2)cc1 | -1 | 25 | 2.5 | 16 | -0.051 | 3.4*
O=S(=O)(c1ccccc1)c1nc(-c2ccco2)oc1N1CCCCCC1 | -10 | 82* | -0.32 | 8 | 0.97 | -0.38
CC1CC(C)CN(S(=O)(=O)c2ccc(C(=O)Nc3nnc(-c4cccs4)o3)cc2)C1 (stereo not given) | 4 | 99* | -0.5 | 7 | 0.28 | -0.67
CCn1cnc2cc(NCc3ccc(OC)cc3)ccc21 | 21 | nt | nt | nt | nt | nt
CCN(CC(=O)NC(=O)NC1CCCCC1)Cc1nc2ccccc2c(=O)[nH]1 | 9 | nt | nt | nt | nt | nt
COc1ccc(CNc2nc(NCc3ccc(OC)c(OC)c3)n(C(=O)c3cccs3)n2)cc1OC | -8 | nt | nt | nt | nt | nt
Cc1cc(C)nc(N/N=C/C(Cl)=C/c2ccccc2)n1 | -3 | nt | nt | nt | nt | nt
O=C(c1ccc(Cl)c(Cl)c1)N(Cc1ccco1)c1ccc(O)cc1 | 3 | 100* | 0.92 | 1 | 0.56 | -0.019
COc1ccc(-c2csc(N(CC3CCCO3)C(=O)c3ccco3)n2)cc1 (stereo not given) | 5 | 61* | -0.47 | nt | -0.077 | 0.78
Cc1ccc2oc(=O)c3cnn(CC(=O)N4CCN(c5ccccc5)CC4)c3c2c1 | 4 | nt | nt | nt | nt | nt
Cc1ccc(NC(=O)Cn2cccc2)c(C)c1 | -10 | nt | nt | nt | nt | nt
Cc1[nH]nc2c1C(c1cccc(O)c1)C1=C(CC(C)(C)CC1=O)N2 (stereo not given) | 3 | -13 | -0.46 | 12 | -0.35 | 1.4
Cc1ccc(S(=O)(=O)c2nc(Nc3nccs3)sc2Cl)cc1 | -5 | 98* | 1.7 | -8 | -0.077 | 0.39
Cc1cccc(-n2ncc3c(NCc4ccc5c(c4)OCO5)ncnc32)c1 | 0 | 76* | 0.02 | 5 | 0.043 | 0.45
c1coc(CNc2ncnc3nc[nH]c23)c1 | 7 | -13 | 1.1 | 15 | 1.5 | -0.16

Compound activity (PubChem BioAssay)
